# Assay results: ChEMBL document CHEMBL3044690, “Synthesis and herbicidal activity of 2-cyano-3-(2-chlorothiazol-5-yl)methylaminoacrylates” (2004)
# Key:
# Assay type in all cases: functional
# Brassica napus [1] = test: Preemergence herbicidal activity against Brassica napus (oilseed rape) under greenhouse condition at 1.5 kg/ha applied immediately after seed planting
# Summary of the method: (§1)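 Seeds sown in 6-cm-diameter boxes of artificial mixed soil. Boxes were kept under plastic film until emergence to hold moisture, and plants were grown in a greenhouse. Above-ground fresh weight was weighed 10 days after treatment. Control efficiency is reported as percent inhibition.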
# Amaranthus retroflexus [2] = test: Pre-emergence herbicidal activity against Amaranthus retroflexus under greenhouse condition at 1.5 kg/ha applied immediately after seed planting; summary of the method: as §1
# Medicago sativa [3] = test: Preemergence herbicidal activity against Medicago sativa (alfalfa) under greenhouse condition at 1.5 kg/ha applied immediately after seed planting; summary of the method: as §1
# Brassica napus [4] = test: Postemergence herbicidal activity against Brassica napus (oilseed rape) under greenhouse condition at 750 g/ha applied after expansion of true leaf; summary of the method: as §1
# Brassica napus [5] = test: Postemergence herbicidal activity against Brassica napus (oilseed rape) under greenhouse condition at 187.5 g/ha applied after expansion of true leaf; summary of the method: as §1
# Amaranthus retroflexus [6] = test: (§2) Post-emergence herbicidal activity against Amaranthus retroflexus under greenhouse condition at […] applied after expansion of true leaf; summary of the method: as §1
# Medicago sativa [7] = test: Postemergence herbicidal activity against Medicago sativa (alfalfa) under greenhouse condition at 1.5 kg/ha applied after expansion of true leaf; summary of the method: as §1
# Amaranthus retroflexus [8] = test: Post-emergence herbicidal activity against Amaranthus retroflexus under greenhouse condition at 750 g/ha applied after expansion of true leaf; summary of the method: as §1
# Brassica napus [9] = test: Postemergence herbicidal activity against Brassica napus (oilseed rape) under greenhouse condition at 1.5 kg/ha applied after expansion of true leaf; summary of the method: as §1
# Amaranthus retroflexus [10] = test: Post-emergence herbicidal activity against Amaranthus retroflexus under greenhouse condition at 1.5 kg/ha applied after expansion of true leaf; summary of the method: as §1
# Brassica napus [11] = test: Postemergence herbicidal activity against Brassica napus (oilseed rape) under greenhouse condition at 375 g/ha applied after expansion of true leaf; summary of the method: as §1
# Amaranthus retroflexus [12] = test: as §2; summary of the method: as §1; remark: listed apart in the source
# Brassica napus [13] = test: Postemergence herbicidal activity against Brassica napus (oilseed rape) under greenhouse condition at 150 g/ha applied after expansion of true leaf; summary of the method: as §1
# Brassica napus [14] = test: Postemergence herbicidal activity against Brassica napus (oilseed rape) under greenhouse condition at 37.5 g/ha applied after expansion of true leaf; summary of the method: as §1
# Brassica napus [15] = test: Postemergence herbicidal activity against Brassica napus (oilseed rape) under greenhouse condition at 75 g/ha applied after expansion of true leaf; summary of the method: as §1
# Brassica napus [16] = test: Postemergence herbicidal activity against Brassica napus (oilseed rape) under greenhouse condition at 18.75 g/ha applied after expansion of true leaf; summary of the method: as §1
# Brassica napus [17] = test: Postemergence herbicidal activity against Brassica napus (oilseed rape) under greenhouse condition at 300 g/ha applied after expansion of true leaf; summary of the method: as §1
Compound,Activity (Brassica napus [1]) [%],Activity (Amaranthus retroflexus [2]) [%],Activity (Medicago sativa [3]) [%],Activity (Brassica napus [4]) [%],Activity (Brassica napus [5]) [%],Activity (Amaranthus retroflexus [6]) [%],Activity (Medicago sativa [7]) [%],Activity (Amaranthus retroflexus [8]) [%],Activity (Brassica napus [9]) [%],Activity (Amaranthus retroflexus [10]) [%],Activity (Brassica napus [11]) [%],Activity (Amaranthus retroflexus [12]) [%],Activity (Brassica napus [13]) [%],Activity (Brassica napus [14]) [%],Activity (Brassica napus [15]) [%],Activity (Brassica napus [16]) [%],Activity (Brassica napus [17]) [%]
CCOCCOC(=O)/C(C#N)=C(/CC)NCc1cnc(Cl)s1,91,70,46,69,29,42,70,57,100,83,60,50,,,,,
CCOCCOC(=O)/C(C#N)=C(/C)NCc1cnc(Cl)s1,93,87,47,96,39,73,94,98,95,100,59,78,,,,,
CCOCCOC(=O)/C(C#N)=C(\NCc1ccc(Cl)cc1)C(C)C,0,52,0,,,,28,,96,94,,,,,,,
COCCOC(=O)/C(C#N)=C(/C)NCc1cnc(Cl)s1,78,45,0,,,,26,,100,81,,,,,,,
CCOCCOC(=O)/C(C#N)=C(\NCc1cnc(Cl)s1)SC,40,76,28,100,48,41,49,91,100,78,57,48,,,,,
CCOCCOC(=O)/C(C#N)=C(\NCc1cnc(Cl)s1)C(C)C,96,54,16,100,100,67,19,100,100,96,100,81,100,52,98,15,100
